In ChEMBL document CHEMBL1122161, “Irreversible enzyme inhibitors. 202. Candidate active-site-directed irreversible inhibitors of 5-fluoro-2'-deoxyuridine phosphorylase from Walker 256 rat tumor derived from 1-benzyl-5-(3-ethoxybenzyl)uracil” (J Med Chem, 1982):

Legend:
[1] = organism: Rattus norvegicus; experiment: Irreversible inhibition of Walker 256 FUDR phosphorylase; expressed as Vo/Vi, velocity without inhibitor to that of velocity with inhibitor
In short: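 Walker 256 FUDR phosphorylase preincubated 20 min at ambient temperature with 20 μM (final) inhibitor in pH 5.9 arsenate-succinate buffer, 10% Me2SO, alongside zero-time tubes. Unbound inhibitor then removed by two 1-octanol extractions. Remaining activity assayed after adding 4 mM FUDR stock, stopped with 5% trichloroacetic acid, read as for reversible assay. V0/Vi of 2 corresponds to 50% inhibition.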

[2] = (§1) Ability for reversible inhibition of Walker 256 5-Fluoro-2'-deoxyuridine Phosphorylase; set-up: species or system Rattus norvegicus; conditions: read-out: I 50
In short: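 Enzyme from Walker 256 rat tumor, assayed with 400 μM FUDR as substrate in pH 5.9 arsenate-succinate buffer with 10% Me2SO. Value reported as concentration giving 50% inhibition.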

[3] = as §1; set-up: species or system Rattus norvegicus; conditions: read-out: I50
In short: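 Walker 256 rat tumor FUDR phosphorylase (uridine-deoxyuridine phosphorylase) was assayed with 400 μM FUDR substrate in pH 5.9 arsenate-succinate buffer containing 10% Me2SO. The value is the inhibitor concentration giving 50% inhibition (I50).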

Compound | Ratio [1] | IC50 [2] [nM] | IC50 [3] [nM]
CCOc1cccc(Cc2cn(Cc3cccc(NC(=O)Nc4ccc(S(=O)(=O)F)cc4)c3)c(=O)[nH]c2=O)c1 | 1.1 | 1900 | –
O=c1[nH]c(=O)n(CCCOc2ccccc2)cc1Cc1ccccc1 | – | – | 5700
CCOc1cccc(Cc2cn(Cc3cccc(NC(=O)c4ccc(S(=O)(=O)F)cc4)c3)c(=O)[nH]c2=O)c1 | 1 | 2500 | –
Oc1ncc(Cc2cccc(OCc3ccccc3)c2)c(O)n1 | – | – | 500
COc1cccc(Cc2cnc(O)nc2O)c1 | – | – | 1900
Cn1cc(Cc2ccccc2)c(=O)[nH]c1=O | – | – | 6200
CCOc1cccc(Cc2cn(Cc3ccccc3)c(=O)[nH]c2=O)c1 | – | 1200 | –
CCOc1cccc(Cc2cn(Cc3cccc(NC(=O)Nc4cccc(S(=O)(=O)F)c4)c3)c(=O)[nH]c2=O)c1 | 1.2 | 1100 | –
CCOc1cccc(Cc2cn(Cc3ccc(NC(=O)c4cccc(S(=O)(=O)F)c4)cc3)c(=O)[nH]c2=O)c1 | 1 | 33000 | –
CCOc1cccc(Cc2cn(Cc3cccc(NC(=O)c4cccc(S(=O)(=O)F)c4)c3)c(=O)[nH]c2=O)c1 | 1.1 | 3200 | –
CCOc1cccc(Cc2cn(Cc3ccc(NC(=O)c4ccc(S(=O)(=O)F)cc4)cc3)c(=O)[nH]c2=O)c1 | 1 | 15000 | –
Oc1ncc(Cc2ccccc2)c(O)n1 | – | – | 5300
O=c1[nH]c(=O)n(Cc2ccccc2)cc1Cc1ccccc1 | – | – | 2600
CCOc1cccc(Cc2cn(Cc3cccc(NC(=O)c4ccccc4)c3)c(=O)[nH]c2=O)c1 | 1.2 | – | 1200
CCOc1cccc(Cc2cn(Cc3ccc(NC(=O)c4ccccc4)cc3)c(=O)[nH]c2=O)c1 | – | – | 3800
O=c1[nH]c(=O)n(Cc2ccccc2)cc1Cc1cccc(OCc2ccccc2)c1 | – | – | 2500
CCOc1cccc(Cc2cnc(O)nc2O)c1 | – | 1400 | –
